# Columns and labels:
# Type in all cases: functional
# Rattus norvegicus [1] = assay: Dose required to reduce mean blood pressure after 20 hr following (po) administration conscious spontaneously hypertensive rat
# [2] = Ratio of ED30(20h) to ED30(2h) was determined
# Rattus norvegicus [3] = assay: Dose required to reduce blood pressure by 30 mmHg after (po) administration in conscious spontaneously hypertensive rat
# Procedure, shortened: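 Conscious male Okamoto-strain SHR (280-330 g, >180 mmHg) were given two to four oral doses beyond the 1 mg/kg screen. Mean arterial pressure was recorded directly via an aortic catheter in unrestrained rats. The ED30, the dose in µg/kg lowering pressure by 30 mmHg, came from linear regression of effect vs log dose.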
# Rattus norvegicus [4] = assay: Antihypertensive effect after 1 mg/kg (po) administration in conscious spontaneously hypertensive rat (over a time period of 0-210 minutes).
# Procedure, shortened: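 Male Okamoto-strain SHR (280-330 g, blood pressure >180 mmHg), conscious and unrestrained, given 1 mg/kg orally as a screening dose. Mean arterial pressure was recorded directly and continuously via an aortic catheter from 1 h before to 3.5 h after dosing. The effect is the mean of the maximum individual changes over 3.5 h; N ≥ 3.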
# Rattus norvegicus [5] = assay: Dose required to reduce mean blood pressure after 2 hr following (po) administration conscious spontaneously hypertensive rat
# Rattus norvegicus [6] = assay: Dose required to reduce mean blood pressure was determined after 20h following(po) administration in conscious spontaneously hypertensive rat
# Rattus norvegicus [7] = assay: Dose required to reduce mean blood pressure was determined after 2 hr following(po) administration in conscious spontaneously hypertensive rat
Compound,ED30 (Rattus norvegicus [1]),Ratio [2],ED30 (Rattus norvegicus [3]),Max fall in blood pressure (Rattus norvegicus [4]),ED30 (Rattus norvegicus [5]),ED30 (Rattus norvegicus [6]),ED30 (Rattus norvegicus [7])
COC(=O)c1ccc2c(c1)C(n1ccccc1=O)=CC(C)(C)O2,2.06 mg/kg,3.6,0.202 mg/kg,98 mmHg,0.573 mg/kg,,
CC1(C)C=C(n2cc(N)ccc2=O)c2cc(C#N)ccc2O1,1.61 mg/kg,4.7,0.206 mg/kg,94 mmHg,0.341 mg/kg,,
COc1ccn([C@@H]2c3cc(C#N)ccc3OC(C)(C)[C@H]2O)c(=O)c1,,,0.197 mg/kg,73 mmHg,,,
CC1(C)C=C(n2ccccc2=O)c2cc(Br)ccc2O1,1.27 mg/kg,18.4,0.11 mg/kg,131 mmHg,0.069 mg/kg,,
COC(=N)c1ccc2c(c1)C(N1CCCC1=O)[C@H](O)C(C)(C)O2 (some centres undefined),,,0.083 mg/kg,76 mmHg,,,
CC1(C)Oc2ccc(C#N)cc2[C@H](N2CCCC2=O)[C@H]1O [(-)-CROMAKALIM],0.603 mg/kg,4.6,0.11 mg/kg,78 mmHg,0.131 mg/kg,,
CC(=O)O[C@H]1[C@H](n2ccccc2=O)c2cc(C#N)ccc2OC1(C)C,0.405 mg/kg,3.6,0.106 mg/kg,89 mmHg,0.112 mg/kg,,
CC1(C)Oc2ccc(C#N)cc2[C@@H](n2ccccc2=O)[C@@H]1O [EMAKALIM],,3.1,0.05 mg/kg,108 mmHg,,0.138 mg/kg,0.045 mg/kg
CC1(C)CC(n2ccccc2=O)c2cc(C#N)ccc2O1 (centres undefined),,,0.15 mg/kg,92 mmHg,,,
CC1(C)C=C(n2ccccc2=O)c2cc([N+](=O)[O-])ccc2O1,0.102 mg/kg,146,0.00083 mg/kg,140 mmHg,0.0007 mg/kg,,
CC1(C)C=C(n2ccccc2=O)c2cc(C#N)ccc2O1 [BIMAKALIM],0.186 mg/kg,5.2,0.01 mg/kg,142 mmHg,0.036 mg/kg,,
CC1(C)Oc2ccc(C#N)cc2C(n2ncccc2=O)[C@@H]1O (some centres undefined),0.082 mg/kg,1.8,0.036 mg/kg,77 mmHg,0.045 mg/kg,,
CC1(C)Oc2ccc(C#N)cc2C(N2N=CCCC2=O)[C@@H]1O (some centres undefined),0.148 mg/kg,2.6,0.211 mg/kg,63 mmHg,0.056 mg/kg,,
CC1(C)Oc2ccc(C#N)cc2[C@]2(n3ccccc3=O)O[C@H]12,,,0.202 mg/kg,69 mmHg,,,
CC1(C)Oc2ccc(C#N)cc2[C@@H](n2ccccc2=O)[C@@H]1OC=O,0.416 mg/kg,6.2,0.03 mg/kg,101 mmHg,0.067 mg/kg,,
COc1ccn(C2=CC(C)(C)Oc3ccc(C#N)cc32)c(=O)c1,,,0.066 mg/kg,113 mmHg,,,
CC(=O)c1ccc2c(c1)C(n1ccccc1=O)=CC(C)(C)O2,0.546 mg/kg,7.4,0.025 mg/kg,130 mmHg,0.074 mg/kg,,
CC1(C)C=C(n2ccncc2=O)c2cc(C#N)ccc2O1,0.357 mg/kg,9.4,0.022 mg/kg,105 mmHg,0.038 mg/kg,,
CC1(C)Oc2ccc([N+](=O)[O-])cc2[C@@H](n2ccccc2=O)[C@@H]1OC=O,,,0.074 mg/kg,129 mmHg,,,
CC1(C)Oc2ccc(C#N)cc2C(n2ccncc2=O)[C@@H]1O (some centres undefined),1.29 mg/kg,4.4,0.01 mg/kg,75 mmHg,0.291 mg/kg,,
CC1(C)Oc2ccc([N+](=O)[O-])cc2[C@]2(n3ccccc3=O)O[C@H]12,,,0.06 mg/kg,118 mmHg,,,
CCOc1ccn(C2=CC(C)(C)Oc3ccc(C#N)cc32)c(=O)c1,> 1 mg/kg,> 7.3,0.017 mg/kg,136 mmHg,0.137 mg/kg,,
CC1(C)Oc2ccc([N+](=O)[O-])cc2[C@@H](n2ccccc2=O)[C@@H]1O,,25.2,0.024 mg/kg,113 mmHg,,0.884 mg/kg,0.035 mg/kg

# — ChEMBL document CHEMBL1125037, “Synthesis and antihypertensive activity of 4-(1,2-dihydro-2-oxo-1-pyridyl)-2H-1-benzopyrans and related compounds, new potassium channel activators” (1990)
